The subject of data set [1] is Coxsackievirus B4. In words: Antiviral activity against Coxsackievirus B4 infected in human HeLa cells assessed as inhibition of virus-induced cytopathicity after 3 days. The note with it: Enterovirus B, 72 h. The class given is functional, organism-based. Put shortly: (§1)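 Confluent cell monolayers infected with 100 CCID50 virus; after 2 h adsorption at 37 °C, virus removed and serial compound dilutions added (DMSO stocks 10 mg/ml). Incubated 37 °C for 3 days until complete CPE in untreated virus control.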
In general terms: Damage to the host cells serves as the signal in cytopathic effect assays.

Data set [2] deals with Vesicular stomatitis virus. The experiment in a line: Antiviral activity against Vesicular stomatitis virus infected in human HeLa cells assessed as inhibition of virus-induced cytopathicity after 3 days. The data set is classed as functional, organism-based. The note with it: 72 h.
A further data set relates to Human respirovirus 3. The experiment in a line: Antiviral activity against Parainfluenza virus type 3 infected in african green monkey Vero cells assessed as inhibition of virus-induced cytopathicity after 3 days. The note with it: Human respirovirus 3, Vero, 72 h. The class given is functional, organism-based. Put shortly: (§2)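 Confluent cell monolayers infected with 100 CCID50 virus; after 2 h adsorption at 37 °C, virus removed and serial compound dilutions added (DMSO stocks 10 mg/ml). Incubated 37 °C for 3 days until complete CPE in untreated virus control. EC50 = concentration protecting 50% of infected cells from viral cytopathogenicity; ">" marks highest concentration tested.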

Data set [3] can be described thus: Selectivity index, ratio of MCC for african green monkey Vero cells to EC50 for Reovirus 1. The data set is classed as toxicity, cell-based. The note with it: read-out: Selectivity Index. The procedure, abridged: (§3)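 The ratio was MCC/EC50. MCC was the minimum concentration causing microscopically visible change in normal morphology of uninfected HEL, HeLa or Vero cells, scored in parallel with the antiviral test. EC50 came from the CPE assay: 100 CCID50 infection, 2 h adsorption at 37 °C, serial compound dilutions, and 3 days at 37 °C. It was the concentration protecting 50% of cells from virus-induced CPE.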

The next data set relates to Punta Toro virus. The experiment in a line: Antiviral activity against Punta Toro virus infected in african green monkey Vero cells assessed as inhibition of virus-induced cytopathicity after 3 days. The data set is classed as functional, organism-based. As to conditions: 72 h. Put shortly: as §1
The test system of data set [4] is Human alphaherpesvirus 1. The experiment in a line: Antiviral activity against HSV1 KOS infected in human HEL cells assessed as inhibition of virus-induced cytopathicity after 3 days. The data set is classed as functional, organism-based. As to conditions: Human alphaherpesvirus 1, KOS, 72 h.
Data set [5] deals with Vaccinia virus. The experiment in a line: Antiviral activity against Vaccinia virus Lister. The data set is classed as functional, organism-based.
Data set [6] is described as follows: Selectivity index, ratio of MCC for human HEL cells to EC50 for sVaccinia virus. The class given is toxicity, cell-based. Put shortly:
as §3

A short description of data set [7]: Selectivity index, ratio of MCC for african green monkey Vero cells to EC50 for Sindbis virus. The class given is toxicity, cell-based. As to conditions: read-out: Selectivity Index. Put shortly: as §3
Data set [8] is described as follows: Selectivity index, ratio of MCC for african green monkey Vero cells to EC50 for Coxsackievirus B4. The data set is classed as toxicity, cell-based. The note with it: read-out: Selectivity Index. Put shortly: as §3
The test system of the next data set is Sindbis virus. In words: Antiviral activity against Sindbis virus infected in african green monkey Vero cells assessed as inhibition of virus-induced cytopathicity after 3 days postinfection. The data set is classed as functional, organism-based. The note with it: 72 h. The procedure, abridged:
as §2

Data set [9] can be described thus: Cytotoxicity against african green monkey Vero cells assessed as minimum cytotoxic concentration required to cause microscopically detectable alteration in normal cell morphology. The data set is classed as cell-based. As to conditions: chlorocebus sabaeus. Put shortly: (§4)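 Run in parallel with antiviral assays on uninfected cell cultures; test compounds from 10 mg/ml DMSO stocks in serial dilution. Value is minimum cytotoxic concentration (MCC) producing microscopically detectable alteration of normal cell morphology.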

Data set [10] deals with Human alphaherpesvirus 1. In words: Antiviral activity against thymidine kinase-deficient ACV-resistant HSV1 KOS infected in human HEL cells assessed as inhibition of virus-induced cytopathicity after 3 days. The class given is functional, organism-based. The note with it: Human alphaherpesvirus 1, KOS, 72 h.
A further data set deals with Cowpox virus. In words: Antiviral activity against Cowpox virus Brighton. The data set is classed as functional, organism-based. As to conditions: Cowpox virus (Brighton Red).
Data set [11] in a line: Cytotoxicity against human HeLa cells assessed as minimum cytotoxic concentration required to cause microscopically detectable alteration in normal cell morphology. The class given is cell-based. Put shortly: as §4
The test system of data set [12] is Vaccinia virus. The experiment in a line: Antiviral activity against Vaccinia virus Copenhagen. As to conditions: Orthopoxvirus vaccinia. The class given is functional, organism-based.
The subject of data set [13] is Respiratory syncytial virus. In words: Antiviral activity against RSV infected in human HeLa cells assessed as inhibition of virus-induced cytopathicity after 3 days. The note with it: 72 h. The class given is functional, organism-based. The procedure, abridged: as §2
For data set [14], the system named is Vaccinia virus. The experiment in a line: Antiviral activity against Vaccinia virus Western Reserve. The note with it: Orthopoxvirus vaccinia. The data set is classed as functional, organism-based.
Data set [15] is described as follows: Cytotoxicity against HEL cells assessed as minimum cytotoxic concentration required to cause microscopically detectable alteration in normal cell morphology. The note with it: human. The data set is classed as cell-based. Put shortly: as §4
The nature of data set [16]: Selectivity index, ratio of MCC for african green monkey Vero cells to EC50 for Punta Toro virus. The class given is toxicity, cell-based. As to conditions: read-out: Selectivity Index. The procedure, abridged: as §3
In data set [17] the test system is Coxsackievirus B4. In words: Antiviral activity against Coxsackievirus B4 infected in african green monkey Vero cells assessed as inhibition of virus-induced cytopathicity after 3 days. The class given is functional, organism-based. The note with it: Enterovirus B, 72 h. Put shortly: as §2
For data set [18], the system named is Vaccinia virus. In words: Antiviral activity against Vaccinia virus infected in human HEL cells assessed as inhibition of virus-induced cytopathicity after 3 days. The class given is functional, organism-based. The note with it: Orthopoxvirus vaccinia, 72 h.
Data set [19] relates to Mammalian orthoreovirus 1. The experiment in a line: Antiviral activity against Reovirus 1 infected in african green monkey Vero cells assessed as inhibition of virus-induced cytopathicity after 3 days. The class given is functional, organism-based. The note with it: Mammalian orthoreovirus 1, Vero, 72 h. The procedure, abridged:
as §2

Data set [20] has as its system Vesicular stomatitis virus. The experiment in a line: Antiviral activity against Vesicular stomatitis virus infected in human HEL cells assessed as inhibition of virus-induced cytopathicity after 3 days. The data set is classed as functional, organism-based. As to conditions: 72 h.
The subject of another data set is Human alphaherpesvirus 2. The experiment in a line: Antiviral activity against HSV2 G infected in human HEL cells assessed as inhibition of virus-induced cytopathicity after 3 days. The class given is functional, organism-based. The note with it: Human alphaherpesvirus 2, strain G, 72 h. The procedure, abridged: as §2
Data set [21] is described as follows: Selectivity index, ratio of MCC for human HEL cells to EC50 for sVesicular stomatitis virus. The class given is toxicity, cell-based. The note with it: read-out: Selectivity Index. Put shortly:
as §3

Data set [22] in a line: Selectivity index, ratio of MCC for human HeLa cells to EC50 for Coxsackievirus B4. As to conditions: read-out: Selectivity Index. The data set is classed as toxicity, cell-based. The procedure, abridged:
as §3

This is an account of results in ChEMBL document CHEMBL1153616, “Synthesis and antiviral activity of new pyrazole and thiazole derivatives” (Eur J Med Chem, 2009).

In brackets after ≈: the same amount, converted by molar mass. Activity calls are given as the source filed them. No cut-off for these calls is given here.

Turning to `CC(=O)N1N=C(c2ccc(Cl)cc2)CC1c1ccc(OCc2ccccc2)cc1` (configuration not stated), the EC50 (usually the midpoint of the concentration-response curve) in the data set on Coxsackievirus B4 [1] is more than 20 µg/mL; in data set [2], more than 20 µg/mL; in the data set on Human respirovirus 3 it was more than 4 µg/mL; in the data set with Punta Toro virus, more than 4 µg/mL; with Human alphaherpesvirus 1 [4] it was more than 20 µg/mL; in the data set on Sindbis virus it was more than 4 µg/mL. For the same compound, the EC50 in the data set with Human alphaherpesvirus 1 [10] is more than 20 µg/mL; in [13], more than 20 µg/mL; in the data set on Coxsackievirus B4 [17], more than 4 µg/mL; in the data set with Vaccinia virus [18] it was 7 µg/mL (≈ 17.3 µM); in [19], more than 4 µg/mL; in [20] it was more than 20 µg/mL. In addition, the concentration for a half-maximal effect (EC50) with Human alphaherpesvirus 2 was more than 20 µg/mL. For the same compound, the selectivity ratio came to 5 in data set [3]; 3.6 in data set [6]; 5 in [7]; 5 in data set [8]; 5 in data set [16]. The result in the data set on Vaccinia virus [5], with Cowpox virus, with Vaccinia virus [12] and in the data set on Vaccinia virus [14] was inactive. Besides, the values for the MCC in [9], in [11] and in data set [15] were 20 µg/mL, not below 20 µg/mL and 100 µg/mL, respectively.
For the compound `CC(=O)N1N=C(c2ccc(C)cc2)CC1c1ccc(OCc2ccccc2)cc1` (configuration not stated), the 50% effective concentration (EC50) (with Coxsackievirus B4 [1]; in data set [2]; with Human respirovirus 3; with Punta Toro virus; in the data set on Human alphaherpesvirus 1 [4]; with Sindbis virus) was more than 4 µg/mL each time. Also, the EC50 (in the data set with Human alphaherpesvirus 1 [10]; in [13]; in the data set with Coxsackievirus B4 [17]; in the data set on Vaccinia virus [18]; in data set [19]; in [20]) was more than 4 µg/mL each time. Also, in the data set with Human alphaherpesvirus 2, the EC50 was more than 4 µg/mL. In addition, the selectivity ratio in data set [3], in [7], in data set [8], in [21], in [16] and in data set [22] was 5 in each case. Besides, the MCC in data set [9], in [11] and in data set [15] was 20 µg/mL each time.
